{
  "source": "paper PMC4075987",
  "about": "(Biochemistry, 2014)",
  "key": {"[1]": {"biological_target": "T1, apo-FbpABp (Bordetella pertussis, UniProt Q7VXW9)", "T1 sequence (Q7VXW9 31-349)": "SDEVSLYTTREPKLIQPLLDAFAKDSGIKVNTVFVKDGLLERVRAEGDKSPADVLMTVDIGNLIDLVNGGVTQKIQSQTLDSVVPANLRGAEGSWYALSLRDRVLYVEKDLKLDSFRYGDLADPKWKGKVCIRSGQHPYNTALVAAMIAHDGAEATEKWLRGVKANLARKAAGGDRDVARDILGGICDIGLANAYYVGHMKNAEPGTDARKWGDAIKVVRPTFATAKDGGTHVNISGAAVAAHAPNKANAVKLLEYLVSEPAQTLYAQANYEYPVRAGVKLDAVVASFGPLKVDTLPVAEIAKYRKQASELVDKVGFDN", "type": "binding"}, "[2]": {"system": "FbpABp", "type": "binding, Bordetella pertussis", "conditions": "absence of a suitable synergistic anion", "summary_of_the_method": "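Recombinant B. pertussis FbpA was made periplasmically in B. bronchiseptica ΔfbpA grown in iron-depleted Stainer–Scholte medium at 35 °C, then osmotic-shock extracted and DEAE-purified. Apo-protein took 50 equiv carbonate/oxalate (30 min) then 10 equiv Fe(ClO4)3 (overnight, 4 °C, filtered), or 10 equiv citrate/NTA then 2 equiv 1:1 Fe-anion. Iron was titrated to maximal CT band, dialysed, then competed against EDTA; pH 6.5 MES/NaCl.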"}, "[3]": {"biological_target": "T1, apo-FbpABp", "test": "UV-vis spectral difference experiment between apo-DFB and apo-FbpABp", "type": "binding", "conditions": "results not shown"}, "[4]": {"biological_target": "T1, apo-FbpABp", "conditions": "pH 6.5, 50 mM MES, 100 mM NaCl; monitored 3 h"}, "[5]": {"conditions": "read-out: Kd (apparent Fe3+-siderophore/apo-FbpABp dissociation constant, eq 3), ferric siderophore complex, one-site model, 50 mM MES, 100 mM NaCl, pH 6.5, room temperature"}},
  "note": "“Also recorded” adds a separate entry of the source. Where two headings read alike, the source gives them in different places. Square brackets hold non-standard residues; d marks the D form. Peptide text beside a SMILES is read from it. Orn(N5-OH,N5-Ac) = CC(=O)N(O)CCC[C@H](N)C(=O)O",
  "data": [
    {"compound": "CC(=O)N([O-])CCC[C@@H]1NC(=O)CNC(=O)CNC(=O)CNC(=O)[C@H](CCCN([O-])C(C)=O)NC(=O)[C@H](CCCN([O-])C(C)=O)NC1=O.[Fe+3]", "note": "[FC, ferrichrome] (cyclo(GGG[Orn(N5-OH,N5-Ac)][Orn(N5-OH,N5-Ac)][Orn(N5-OH,N5-Ac)]))", "values": [
      {"measurement": "Kd", "setting": "[1]; [5]", "value": "~1000", "unit": "nM"}
    ]},
    {"compound": "[Fe+3]", "note": "[Fe^3+, Ferric iron]", "values": [
      {"measurement": "Fe3+ sequestration by FbpABp", "setting": "[2]", "value": "No Fe^3+ sequestration was observed"}
    ]},
    {"compound": "CC(=O)N(O)CCCCCNC(=O)CCC(=O)N(O)CCCCCNC(=O)CCC(=O)N(O)CCCCCN", "note": "[DFB, desferrioxamine B]", "values": [
      {"measurement": "Kd", "setting": "[1]", "value": "~1000", "unit": "nM"},
      {"measurement": "binding of apo-siderophore by apo-FbpABp", "setting": "[3]", "value": "not able to bind an apo-siderophore effectively"}
    ]},
    {"compound": "O=C1CCC(=O)N(O)CCC(O)CNC(=O)CCC(=O)N(O)CCC(O)CN1", "note": "(centres unmarked) [ALC, alcaligin]", "values": [
      {"measurement": "Kd", "setting": "[1]; [5]", "value": "~100", "unit": "nM"}
    ]},
    {"compound": "ferric-alcaligin [Fe2(ALC)3]", "values": [
      {"measurement": "Qmax (maximum % quenching)", "setting": "[1]; ferric siderophore complex, emission 352 nm, excitation 297 nm, pH 6.5", "value": "~80", "unit": "%"},
      {"measurement": "blue shift of FbpABp emission band", "setting": "[1]; on addition of ferric siderophore to apo-FbpABp", "value": "~8", "unit": "nm"},
      {"measurement": "Kd", "setting": "[1]; [5]", "value": "130 ± 40", "unit": "nM"},
      {"measurement": "change of ferric siderophore CT band after addition of apo-FbpABp", "setting": "[4]", "value": "shift in λmax from 428 nm (CT band for Fe2ALC3) to 410 nm; also recorded: λmax shifted from 428 to 410 nm"}
    ]},
    {"compound": "O=C(N[C@H]1COC(=O)[C@@H](NC(=O)c2cccc(O)c2O)COC(=O)[C@@H](NC(=O)c2cccc(O)c2O)COC1=O)c1cccc(O)c1O", "note": "[ENT, enterobactin]", "values": [
      {"measurement": "Kd", "setting": "[1]", "value": "~1000", "unit": "nM"},
      {"measurement": "quenching of apo-protein fluorescence emission band by apo-siderophore", "setting": "[1]; apo-siderophore, final protein:apo-siderophore 1:4 (ALC), 1:2 (ENT)", "value": "< 16", "unit": "%"}
    ]}
  ]
}
